To fix the notation:
B1: Osa-1-4 twister ribozyme (parent)
chain: CCGCCUAACACUGCCAAUGCCGGUCCCAAGCCCGGAUAAAAGUGGAGGGGGCGG

In this data set the parent is B1. The data set can be described thus: self-cleavage, relative activity (ratio to wild type); higher = more cleavage; co-transcriptional. In short, it runs like this:
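A DNA template encoding a 54-nucleotide twister ribozyme from Oryza sativa was made so that each of the 48 positions downstream of the cleavage site carried 97 % wild-type base and 1 % of each other base. Transcription in vitro ran for 2 h at 37 °C, during which the ribozyme could cleave itself. Reverse transcription used a template-switching oligonucleotide, and the products were PCR-amplified and deep-sequenced. Each read was scored as cleaved or uncleaved by whether upstream sequence was present, and relative activity is the fraction cleaved normalised to wild type.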
For the variant C31U U18G, the self-cleavage worked out at 0.82.
As for C31U U18A, the self-cleavage was 0.9.
C31U U18C: the self-cleavage stood at 0.87.
Take C32U G45C: the self-cleavage was determined as 0.03.
Regarding C32U G45A, the self-cleavage came to 0.08.
On to C32U G45U, for which the self-cleavage was determined as 0.04.
Take C31U G48A: the self-cleavage stood at 0.05.
On to C31U G48C, for which the self-cleavage is 0.05.
As for C31U G48U, the self-cleavage was found to be 0.04.
As for C32A C9G, the figure is 0.06.
As for C32A C9U, the self-cleavage was determined as 0.05.
Take C32A C9A: the self-cleavage amounted to 0.05.
On to C32U G19C, for which the self-cleavage worked out at 0.03.
Consider C32U G19U, for which the self-cleavage was 0.05.
Take C32U G19A: the self-cleavage was 0.1.
As for C31U G51A, the figure is 0.29; as for C31U G51U, 0.13.
Take C31U G51C: the self-cleavage was 0.06.
In the case of C32G U12A, the self-cleavage worked out at 0.12.
On to C32G U12G, for which the self-cleavage is 0.06.
On to C32G U12C, for which the self-cleavage is 0.08.
C31U U43A: the self-cleavage was 0.17.
On to C31U U43G, for which the self-cleavage was 0.1.
In the case of C31U U43C, the self-cleavage amounted to 0.08.
For the variant C33A G47U, the self-cleavage came out at 0.04.
C33A G47A: the self-cleavage came to 0.04.
On to C33A G47C, for which the self-cleavage came out at 0.04.
Consider C33A, for which the self-cleavage turned out to be 0.28.
As for C33A G30U, the self-cleavage worked out at 0.02.
As to C33A G30A, the self-cleavage was determined as 0.02.
Regarding C33A G30C, the self-cleavage was 0.02.
Turning to C32G G22A, the self-cleavage stood at 0.1.
C32G G22U: the self-cleavage is 0.07.
C32G G22C: the self-cleavage stood at 0.04.
The value for C31U G49A was 0.06.
With C31U G49C, the self-cleavage is 0.05.
In the case of C31U G49U, the self-cleavage stood at 0.06.
Turning to C31U U37C, the self-cleavage amounted to 0.94.
C31U U37A: the self-cleavage was found to be 0.84.
With C31U U37G, the self-cleavage came out at 1.
As to C32U U37A, the self-cleavage was determined as 0.21.
Turning to C32U U37G, the self-cleavage turned out to be 0.26.
As to C32U U37C, the self-cleavage was 0.16.
As for C33A G45A, the figure is 0.06; as for C33A G45U, 0.04.
For the variant C33A G45C, the self-cleavage stood at 0.04.
C32G G35U: the self-cleavage worked out at 0.08.
For the variant C32G G35A, the self-cleavage was 0.09.
Consider C32G G35C, for which the self-cleavage turned out to be 0.07.
In the case of C32A C33U, the self-cleavage was 0.05.
As to C32A C33A, the self-cleavage was 0.07.
In the case of C32A C33G, the self-cleavage was determined as 0.03.
As to C32U G51A, the self-cleavage was determined as 0.07.
C32U G51U: the self-cleavage is 0.05.
The value for C32U G51C was 0.05; that for C32U U12A was 0.1; that for C32U U12C was 0.08.
As for C32U U12G, the figure is 0.09; as for C32A U37C, 0.13; as for C32A U37A, 0.14.
Take C32A U37G: the self-cleavage is 0.18.
As to C32U G22A, the self-cleavage came to 0.09.
Take C32U G22C: the self-cleavage worked out at 0.04.
For C32U G22U, the self-cleavage came to 0.07.
Take C32A G35A: the self-cleavage was 0.06.
The value for C32A G35U was 0.07; that for C32A G35C was 0.05.
The value for C33A G35C was 0.04; that for C33A G35U was 0.07.
Regarding C33A G35A, the self-cleavage stood at 0.07.
As to C32U G35C, the self-cleavage turned out to be 0.06.
On to C32U G35A, for which the self-cleavage was 0.08.
On to C32U G35U, for which the self-cleavage was found to be 0.06.
As to C32A U24A, the self-cleavage was determined as 0.06.
As to C32A U24C, the self-cleavage was 0.04.
Take C32A U24G: the self-cleavage was determined as 0.02.
With C32U G48U, the self-cleavage amounted to 0.03.
On to C32U G48A, for which the self-cleavage was determined as 0.03.
Regarding C32U G48C, the self-cleavage was 0.03.
For the variant C31U G53C, the self-cleavage came to 0.05.
Turning to C31U G53U, the self-cleavage turned out to be 0.08.
On to C31U G53A, for which the self-cleavage came to 0.19.
The value for C32A G44A was 0.06.
As for C32A G44C, the figure is 0.07; as for C32A G44U, 0.08; as for C33A G13C, 0.01.
C33A G13U: the self-cleavage was determined as 0.02.
As for C33A G13A, the figure is 0.02; as for C32G G42C, 0.08; as for C32G G42A, 0.09.
As for C32G G42U, the self-cleavage is 0.04.
As for C32A G53U, the figure is 0.05; as for C32A G53C, 0.02.
With C32A G53A, the self-cleavage was 0.08.
The value for C33A G51C was 0.05; that for C33A G51U was 0.05.
On to C33A G51A, for which the self-cleavage is 0.06.
C33A G19U: the self-cleavage stood at 0.04.
In the case of C33A G19A, the self-cleavage was found to be 0.07.
Turning to C33A G19C, the self-cleavage stood at 0.03.
For the variant C32G G45U, the self-cleavage is 0.04.
For C32G G45A, the self-cleavage was found to be 0.05.
With C32G G45C, the self-cleavage was 0.03.
For the variant C32U G42A, the self-cleavage worked out at 0.08.
Turning to C32U G42U, the self-cleavage came to 0.03.
The value for C32U G42C was 0.07.
As for C32A G23U, the self-cleavage stood at 0.48.
In the case of C32A G23C, the self-cleavage is 0.03.
As for C32A G23A, the figure is 0.17; as for C32G G30U, 0.02; as for C32G G30C, 0.02.
As for C32G G30A, the figure is 0.03; as for C33A U18C, 0.12.
In the case of C33A U18A, the self-cleavage is 0.15.
In the case of C33A U18G, the self-cleavage came out at 0.17.
In the case of C33A G22U, the self-cleavage was found to be 0.93.
For the variant C33A G22C, the self-cleavage came to 0.22.
On to C33A G22A, for which the self-cleavage turned out to be 0.87.
On to C32A G51A, for which the self-cleavage came to 0.07.
Regarding C32A G51C, the self-cleavage worked out at 0.03.
With C32A G51U, the self-cleavage came to 0.04.
Regarding C32A G45A, the self-cleavage is 0.04.
As for C32A G45C, the figure is 0.02.
For C32A G45U, the self-cleavage came to 0.03.
The value for C33A G49U was 0.04; that for C33A G49C was 0.04.
As for C33A G49A, the figure is 0.05.
As for C32G G49U, the self-cleavage amounted to 0.05.
As to C32G G49C, the self-cleavage was determined as 0.04.
Take C32G G49A: the self-cleavage is 0.05.
C32G U24C: the self-cleavage was determined as 0.05.
On to C32G U24G, for which the self-cleavage turned out to be 0.02.
With C32G U24A, the self-cleavage turned out to be 0.06.
The value for C32U G54U was 0.26.
The value for C32U G54A was 0.1.
As for C32U G54C, the self-cleavage was 0.09.
In the case of C32A G49U, the self-cleavage was 0.04.
C32A G49A: the self-cleavage came out at 0.04.
As for C32A G49C, the figure is 0.03; as for C32G G19A, 0.12.
As for C32G G19U, the self-cleavage amounted to 0.07.
The value for C32G G19C was 0.03; that for C32G C9G was 0.11; that for C32G C9A was 0.03.
As to C32G C9U, the self-cleavage was 0.04.
With C33A G34U, the self-cleavage worked out at 0.06.
As for C33A G34A, the figure is 0.08.
For the variant C33A G34C, the self-cleavage worked out at 0.05.
As to C32U G53A, the self-cleavage amounted to 0.09.
Consider C32U G53U, for which the self-cleavage turned out to be 0.09.
In the case of C32U G53C, the self-cleavage turned out to be 0.05.
C32G G13A: the self-cleavage was 0.04.
In the case of C32G G13C, the self-cleavage was 0.02.
C32G G13U: the self-cleavage came to 0.01.
In the case of C33A C9G, the self-cleavage worked out at 0.08.
As for C33A C9A, the figure is 0.05; as for C33A C9U, 0.07.
As for C32G U18C, the figure is 0.15.
As for C32G U18G, the figure is 0.14; as for C32G U18A, 0.14.
C31U U24A: the self-cleavage is 0.02.
In the case of C31U U24G, the self-cleavage is 0.03.
In the case of C31U U24C, the self-cleavage was 0.05.
For C31U G47C, the self-cleavage turned out to be 0.03.
For C31U G47U, the self-cleavage was 0.05.
As for C31U G47A, the figure is 0.05; as for C32U C9A, 0.02.

The values above are taken from the RNAGym collection of RNA variant scans (doi:10.1002/anie.201605470).
